Measurements as given in publication PMC7442708 (SLAS discovery : advancing life sciences R & D, 2020).

Tests used:
HES1 and HEY1 = settings: cited from earlier work
[1] = tested on: patient-derived xenograft models; settings: cited from earlier work
KOPT-K1 cells = settings: compared to JURKAT; cited from earlier work
[2] = tested on: Notch-dependent transcription; assay: dual luciferase reporter assay; format: cell-based; settings: TK-Renilla luciferase control reporter (Table S1)
[3] = tested on: Notch target genes HEY1 and HES1; assay: RT-qPCR of endogenous gene expression in NICD-transfected HEK293T cells; format: cell-based; settings: 2.5 μM, 24 hours; normalized to beta actin
Procedure, shortened: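 Total RNA extracted with TRIzol; cDNA reverse-transcribed from 1 μg RNA. Transcripts quantified by SYBR-based real-time PCR, normalized to beta-actin, and analyzed by the ΔΔCt method.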

[4] = target: RBPJ occupancy (RBPJ-DNA interactions in cells) (Homo sapiens, UniProt Q06330); assay: anti-RBPJ ChIP-qPCR in NICD-transfected HEK293T cells; format: cell-based; settings: 2.5 μM, 24 hours
Procedure, shortened: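 HEK293T cells (DMEM, 10% FBS) co-transfected with Flag-NICD and 4xRBPJ-firefly luciferase. About 4 million cells were fixed and sonicated on ice (12 cycles, 30 s on/90 s off, 40% amplitude). ChIP used polyclonal anti-RBPJ (FC31, 1:100) with protein A-agarose. SYBR green qPCR; mean ± SEM, N = 3.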

[5] = target: RBPJ occupancy (RBPJ-DNA interactions in cells) (Mus musculus, UniProt P31266); assay: anti-RBPJ ChIP-qPCR in F9 cells; format: cell-based, murine; settings: 2.5 μM, 24 hours
Procedure, shortened: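 Murine F9 cells, grown in DMEM with 10% FBS, exposed to 2.5 µM test compound for 24 h. About 4 million cells fixed; chromatin sonicated on ice for 12 cycles (30 s on/90 s off, 40% amplitude). ChIP with polyclonal anti-RBPJ (1:100) and protein A-agarose in 500 μL. Enriched DNA quantified by SYBR green real-time PCR; Actin B serves as negative region. Mean ± SEM, N = 3.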

JURKAT cells = assay: cell proliferation, cellular ATP; format: cell-based; settings: 36 hours; compared to CCRF-CEM, DND-41 and CUTLL1
Procedure, shortened: (§1)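 T-ALL cell lines exposed to test compound for 36 h; MOLT-4 grown in RPMI 1640 with 15% FBS. Cellular ATP measured by CellTiter-Glo luminescence as an index of metabolically active cells. Proliferation expressed relative to DMSO control; mean ± SEM, N = 3.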

MOLT4 cells = assay: cell proliferation, cellular ATP; format: cell-based; settings: 36 hours
Procedure, shortened: as §1

DND-41 cells = assay: cell proliferation, cellular ATP; format: cell-based; settings: 36 hours
Procedure, shortened: (§2)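 Cells kept in RPMI 1640 with 15% FBS (CCRF-CEM, DND-41) and exposed to test compound for 36 h. Cellular ATP was measured by CellTiter-Glo luminescence as an index of metabolically active cells. Proliferation is expressed relative to DMSO control; mean ± SEM, N = 3.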

CUTLL1 cells = assay: cell proliferation, cellular ATP; format: cell-based; settings: 36 hours
CCRF-CEM cells = assay: cell proliferation, cellular ATP; format: cell-based; settings: 36 hours
Procedure, shortened: as §2

TALL-1 cells = assay: cell proliferation, cellular ATP; format: cell-based; settings: 96 hours; compared to JURKAT
Procedure, shortened: (§3)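 HPB-ALL and TALL-1 cells (DSMZ), grown in RPMI 1640 with 15% FBS. Exposed to varying amounts of test compound for 96 h, a longer exposure chosen because these lines divide more slowly. Metabolically active cells measured as cellular ATP by CellTiter-Glo luminescence. Proliferation expressed relative to DMSO control; mean ± SEM, N = 3.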

HPB-ALL cells = assay: cell proliferation, cellular ATP; format: cell-based; settings: 96 hours; compared to JURKAT
Procedure, shortened: as §3

[6] = site occupied in part through CTCF

Chain of RBPJ occupancy (RBPJ-DNA interactions in cells) (Mus musculus, UniProt P31266) (P31266 whole entry): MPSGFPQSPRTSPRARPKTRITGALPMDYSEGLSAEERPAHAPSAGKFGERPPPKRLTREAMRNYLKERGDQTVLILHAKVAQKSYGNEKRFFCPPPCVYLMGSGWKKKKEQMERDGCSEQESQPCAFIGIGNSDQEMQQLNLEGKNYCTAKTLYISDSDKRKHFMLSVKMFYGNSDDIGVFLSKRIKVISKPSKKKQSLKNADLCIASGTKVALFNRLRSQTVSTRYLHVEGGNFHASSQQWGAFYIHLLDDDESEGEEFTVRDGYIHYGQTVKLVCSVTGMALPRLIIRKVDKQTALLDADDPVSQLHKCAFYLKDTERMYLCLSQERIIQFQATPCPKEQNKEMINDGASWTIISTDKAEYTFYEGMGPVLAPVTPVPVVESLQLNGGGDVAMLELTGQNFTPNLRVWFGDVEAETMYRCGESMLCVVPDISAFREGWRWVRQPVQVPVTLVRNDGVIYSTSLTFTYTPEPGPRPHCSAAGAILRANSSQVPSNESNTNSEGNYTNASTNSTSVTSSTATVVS
Chain of RBPJ occupancy (RBPJ-DNA interactions in cells) (Homo sapiens, UniProt Q06330) (Q06330 whole entry): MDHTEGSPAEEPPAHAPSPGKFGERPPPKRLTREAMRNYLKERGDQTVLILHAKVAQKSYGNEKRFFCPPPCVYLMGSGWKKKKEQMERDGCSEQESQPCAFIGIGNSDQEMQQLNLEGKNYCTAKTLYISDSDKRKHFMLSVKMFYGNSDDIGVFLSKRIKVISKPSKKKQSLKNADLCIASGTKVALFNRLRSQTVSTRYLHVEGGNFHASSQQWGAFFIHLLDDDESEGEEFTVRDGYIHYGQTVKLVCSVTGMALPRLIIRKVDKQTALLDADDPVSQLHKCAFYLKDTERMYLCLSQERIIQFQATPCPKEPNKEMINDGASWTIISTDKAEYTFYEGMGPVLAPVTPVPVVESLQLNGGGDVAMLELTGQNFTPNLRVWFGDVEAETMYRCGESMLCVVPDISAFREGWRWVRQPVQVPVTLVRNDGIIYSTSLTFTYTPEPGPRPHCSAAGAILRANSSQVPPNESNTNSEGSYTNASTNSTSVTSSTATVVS

C[C@H](NC(=O)Cc1cc(F)cc(F)c1)C(=O)N[C@H](C(=O)OC(C)(C)C)c1ccccc1 [DAPT]
expression of the classic Notch targets HES1 and HEY1 (HES1 and HEY1): decreases the expression

CCOC(=O)COc1ccc(/C=C2\SC(=S)NC2=O)cc1OC [IMR-1]
tumor growth [1]: impairs tumor growth

Cn1nccc1-c1ccc(C(N)=O)c(Oc2ccccc2F)c1 [RIN1]
expression of the classic Notch targets HES1 and HEY1 (HES1 and HEY1): increases the expression | sensitivity of Notch-addicted KOPT-K1 cells (KOPT-K1 cells): as sensitive to RIN1 than Notch-independent JURKAT cells

CC(=O)OC[C@H]1O[C@@H]([S-])[C@H](OC(C)=O)[C@@H](OC(C)=O)[C@@H]1OC(C)=O.CCP(CC)CC.[Au+] [auranofin, Auranofin]
transcription from the TK promoter [2]: decreases transcription from the TK promoter | expression of HES1 [3]: significantly decreased | expression of HEY1 [3]: significantly decreased | expression of Notch-independent TCERG1 [3]: remained unchanged | RBPJ occupancy at the endogenous HES1 promoter [4]: decreased RBPJ occupancy at these sites significantly | RBPJ occupancy at the endogenous HEY1 promoter [4]: decreased RBPJ occupancy at these sites significantly | RBPJ occupancy at the HES1 promoter ([5]; direct RBPJ binding site): decreased RBPJ occupancy | RBPJ occupancy at the ZFP334 promoter ([5]; direct RBPJ binding site): decreased RBPJ occupancy | RBPJ occupancy at NANOG [5, 6]: not effectively disrupted | RBPJ occupancy at NAPRT1 [5, 6]: not effectively disrupted | sensitivity of proliferation (cellular ATP) (JURKAT cells): most resistant | sensitivity of proliferation (cellular ATP) (MOLT4 cells): more sensitive to auranofin than JURKAT | sensitivity of proliferation (cellular ATP) (DND-41 cells): significantly more sensitive to auranofin than JURKAT | sensitivity of proliferation (cellular ATP) (CUTLL1 cells): significantly more sensitive to auranofin than JURKAT | sensitivity of proliferation (cellular ATP) (CCRF-CEM cells): significantly more sensitive to auranofin than MOLT-4 | proliferation (cellular ATP) (TALL-1 cells): decreased the proliferation | proliferation (cellular ATP) (HPB-ALL cells): decreased the proliferation
